The record followed here is ChEMBL document CHEMBL4261516, “Design, synthesis and pharmacological evaluation of new 2-oxo-quinoline derivatives containing α-aminophosphonates as potential antitumor agents” (Medchemcomm, 2017).

Calls of active or inactive are those of the source. The rule behind the calls is not given here.

In test [1] the test system is HepG2. Kind of test: Cell cycle arrest in human HepG2 cells assessed as accumulation at G2/M phase after 48 hrs by propidium iodide staining-based flow cytometric method. Format: functional.
Test [2] relates to HepG2. Kind of test: Upregulation of p27 expression in human HepG2 cells after 48 hrs by Western blot method. Format: functional, cell-based. For orientation: A western blot detects proteins with antibodies after separation by electrophoresis.
In test [3] the test system is HepG2. Kind of test: Downregulation of CDC25C expression in human HepG2 cells after 48 hrs by Western blot method. Format: functional, cell-based.
Test [4] relates to HepG2. Put plainly: Cell cycle arrest in human HepG2 cells assessed as accumulation at G1 phase at 8 uM after 48 hrs by propidium iodide staining-based flow cytometric method (reference value: 50.47%). Format: functional.
Test [5] concerns HepG2. Put plainly: Induction of morphological changes in human HepG2 cells at 10 uM after 12 hrs by Hoechst 33258 staining-based fluorescent microscopic method. Format: functional, cell-based. Summed up: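 Cells were treated on cover slips, fixed in 4% paraformaldehyde for 10 min and washed with PBS. They were stained with Hoechst 33258 for 5 min, washed again, and nuclei were examined by fluorescence microscopy (excitation 350 nm, emission 460 nm).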

The test system of test [6] is HepG2. Put plainly: Induction of apoptosis in human HepG2 cells assessed as early apoptotic cells at 12 uM after 24 hrs by annexin V/[…] staining-based fluorescent microscopic method (reference value: 6.50%). Format: functional.
Test [7] relates to HepG2. Kind of test: Cell cycle arrest in human HepG2 cells assessed as accumulation at S phase at 10 uM after 48 hrs by propidium iodide staining-based flow cytometric method (reference value: 30.49%). Format: functional. (In general: Flow cytometry measures light scatter and fluorescence of single cells or particles in a stream.)
Test [8] has as its system HepG2. Put plainly: Induction of apoptosis in human HepG2 cells assessed as increase in intracellular calcium release at 10 uM after 24 hrs by Fluo-3 AM dye-based fluorescence microscopic method. A general note: Calcium flux is commonly read through the fluorescence of an indicator in the cells.
Test [9] has as its system HepG2. Put plainly: Upregulation of p21 expression in human HepG2 cells after 48 hrs by Western blot method. Format: functional, cell-based.
In test [10] the test system is HepG2. Put plainly: Downregulation of CDK1 expression in human HepG2 cells after 48 hrs by Western blot method. Format: functional, cell-based.
Test [11] relates to HepG2. Kind of test: Induction of apoptosis in human HepG2 cells assessed as membrane blebbing at 10 uM after 24 hrs by acridine orange/ethidium bromide staining-based fluorescent microscopic method. Format: functional, cell-based. Summed up: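 Cells were plated at 5×10^4 cells/mL on sterile cover slips. Medium was replaced with fresh medium containing 10% FBS plus compound. After treatment, cover slips were inverted onto slides with acridine orange/ethidium bromide stain and viewed by fluorescence microscopy.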

Test [12] deals with HepG2. Put plainly: Induction of apoptosis in human HepG2 cells assessed as upregulation of caspase-9 levels at 8 to 12 uM after 24 hrs by Western blot method. Format: functional, cell-based. Summed up:
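Treated HepG2 cells were lysed on ice in 1% SDS/Tris-HCl pH 7.5 buffer with EDTA, NaCl, PMSF, leupeptin and trypsin inhibitor, then cleared at 12,000 × g for 5 min. Protein was quantified by BCA, and 40–50 µg was run on 12% SDS-PAGE and blotted to PVDF. Membranes were blocked with 5% milk, incubated with primary antibody overnight at 4 °C and HRP secondary for 1 h. Detection by chemiluminescence with densitometry.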

Consider `CCOP(=O)(Cc1ccc(/N=C/c2cc3cc(C)ccc3[nH]c2=O)cc1)OCC`, for which the Activity result was “Dose-dependent effect” in the test with HepG2 [1]; “Dose-dependent effect” in the test on HepG2 [2]; “Dose-dependent effect” with HepG2 [3]; 35.31% in the test with HepG2 [4]; 43.07% in the test on HepG2 [6]; 29.16% in the test on HepG2 [7]. Moreover, the Activity entry in the test with HepG2 [9] and in the test on HepG2 [10] was “Dose-dependent effect” each time. For the same compound, the result in the test on HepG2 [5], in the test with HepG2 [8], in the test on HepG2 [11] and in the test with HepG2 [12] was Active.
